pEC50, pIC50: −log10 of the molar value.
Tests used:
[1] = Inhibition of wild type recombinant Toxoplasma gondii CDPK1 using syntide-2 substrate after 30 mins by Kinase-Glo luminescent assay
[2] = target: Cyclin-dependent kinase 5/CDK5 activator 1 (Homo sapiens, UniProt Q00535); test: Inhibition of human recombinant CDK5/P25 expressed in Escherichia coli using histone H1 substrate after 30 mins by scintillation and luminescence counting method in presence of [gamma-33P]ATP
[3] = target: Receptor-interacting serine/threonine-protein kinase 3 (Homo sapiens, UniProt Q9Y572); test: Inhibition of full length human GST-tagged RIPK3 expressed in Spodoptera frugiperda Sf9 cells after 30 mins by scintillation and luminescence counting method in the presence of [gamma-33P]ATP
[4] = Inhibition of porcine brain CK1-delta/epsilon using CKS peptide substrate after 30 mins by scintillation and luminescence counting method in presence of [gamma-33P]ATP; set-up: species or system Sus scrofa
[5] = target: Glycogen synthase kinase-3 (Sus scrofa, UniProt B2LUN4+I6LNT8); test: Inhibition of porcine brain GSK-3 alpha/beta using GS-1 substrate after 30 mins by scintillation and luminescence counting method in the presence of [gamma-33P]ATP
[6] = target: T1, Serine/threonine-protein kinase haspin (Homo sapiens, UniProt Q8TF76); test: Inhibition of human recombinant haspin kinase domain expressed in Escherichia coli BL21-KRX using histone H3 (1 to 21) peptide substrate after 30 mins by scintillation and luminescence counting method in the presence of [gamma-33P]ATP
T1 sequence (Q8TF76 whole entry): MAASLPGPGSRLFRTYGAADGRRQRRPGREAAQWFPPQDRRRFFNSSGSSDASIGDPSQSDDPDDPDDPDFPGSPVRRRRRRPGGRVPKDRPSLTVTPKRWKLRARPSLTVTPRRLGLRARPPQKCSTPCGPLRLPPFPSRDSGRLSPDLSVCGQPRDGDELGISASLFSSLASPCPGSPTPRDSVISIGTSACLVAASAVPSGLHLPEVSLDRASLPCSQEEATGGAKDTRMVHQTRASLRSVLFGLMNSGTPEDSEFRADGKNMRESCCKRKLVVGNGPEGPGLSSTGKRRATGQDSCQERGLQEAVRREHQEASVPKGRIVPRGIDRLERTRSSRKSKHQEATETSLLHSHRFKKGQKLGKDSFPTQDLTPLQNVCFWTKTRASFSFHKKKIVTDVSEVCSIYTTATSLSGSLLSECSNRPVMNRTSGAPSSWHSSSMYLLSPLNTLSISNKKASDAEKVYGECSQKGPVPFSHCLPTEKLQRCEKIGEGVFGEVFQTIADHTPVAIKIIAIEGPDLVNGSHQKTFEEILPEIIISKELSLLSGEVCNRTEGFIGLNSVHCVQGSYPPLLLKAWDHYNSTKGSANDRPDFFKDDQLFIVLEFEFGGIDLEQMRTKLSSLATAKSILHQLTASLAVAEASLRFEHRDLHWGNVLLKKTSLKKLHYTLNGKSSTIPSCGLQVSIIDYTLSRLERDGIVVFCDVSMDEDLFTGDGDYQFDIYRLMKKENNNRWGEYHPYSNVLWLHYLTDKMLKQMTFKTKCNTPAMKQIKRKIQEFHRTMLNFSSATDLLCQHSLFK

Toxoplasma gondii = test: Antiparasitic activity against Toxoplasma gondii RH tachyzoite expressing beta-galactosidase assessed as inhibition of tachyzoite invasion into human foreskin fibroblast host cells after 96 hrs by colorimetric microtitre assay; format: functional, organism-based
Procedure, shortened: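 Invasion of HFF host cells by a recombinant T. gondii strain carrying bacterial β-galactosidase was judged indirectly from parasite growth inhibition in a colorimetric microtiter format.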

[7] = Cytotoxicity against HFF assessed as cell proliferation after 96 hrs by alamar blue reduction assay; format: cell-based; conditions: human, HFF cells
Procedure, shortened: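 Non-specific toxicity to HFF host cells was measured by Alamar Blue reduction as a quantitative read-out of cell proliferation, with the CC50 derived.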

[8] = Lipophilicity, log P of the compound; format: physicochemical; conditions: octanol/water
[9] = Selectivity ratio of IC50 for human recombinant haspin kinase domain expressed in Escherichia coli BL21-KRX to IC50 for wild type recombinant Toxoplasma gondii CDPK1; format: cell-free
[10] = Selectivity ratio of IC50 for porcine brain GSK-3 alpha/beta to IC50 for wild type recombinant Toxoplasma gondii CDPK1
[11] = Selectivity ratio of IC50 for human recombinant CDK5/P25 expressed in Escherichia coli to IC50 for wild type recombinant Toxoplasma gondii CDPK1; format: cell-free
[12] = Selectivity ratio of IC50 for porcine brain CK1-delta/epsilon to IC50 for wild type recombinant Toxoplasma gondii CDPK1
[13] = Selectivity ratio of IC50 for full length human GST-tagged RIPK3 expressed in Spodoptera frugiperda Sf9 cells to IC50 for wild type recombinant Toxoplasma gondii CDPK1

Cyclin-dependent kinase 5/CDK5 activator 1, sequence (Q00535 whole entry): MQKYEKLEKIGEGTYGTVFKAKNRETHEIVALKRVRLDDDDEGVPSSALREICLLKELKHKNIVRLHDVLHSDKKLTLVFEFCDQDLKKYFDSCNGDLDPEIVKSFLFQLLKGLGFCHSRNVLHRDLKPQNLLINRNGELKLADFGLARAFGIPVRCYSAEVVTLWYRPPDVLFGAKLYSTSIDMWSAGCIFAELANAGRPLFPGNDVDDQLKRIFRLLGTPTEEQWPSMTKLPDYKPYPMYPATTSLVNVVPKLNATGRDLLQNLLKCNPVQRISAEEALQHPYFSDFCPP
Cyclin-dependent kinase 5/CDK5 activator 1, sequence (Q15078 whole entry, further chain): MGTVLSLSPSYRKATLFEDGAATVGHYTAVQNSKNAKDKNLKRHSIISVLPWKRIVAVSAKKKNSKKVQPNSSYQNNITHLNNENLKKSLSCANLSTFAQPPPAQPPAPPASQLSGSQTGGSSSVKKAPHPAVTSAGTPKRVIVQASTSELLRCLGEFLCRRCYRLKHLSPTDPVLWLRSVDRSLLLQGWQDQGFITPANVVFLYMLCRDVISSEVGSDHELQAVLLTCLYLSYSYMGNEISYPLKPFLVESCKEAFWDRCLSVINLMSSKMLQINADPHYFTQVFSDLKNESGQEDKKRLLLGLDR
Receptor-interacting serine/threonine-protein kinase 3, sequence (Q9Y572 whole entry): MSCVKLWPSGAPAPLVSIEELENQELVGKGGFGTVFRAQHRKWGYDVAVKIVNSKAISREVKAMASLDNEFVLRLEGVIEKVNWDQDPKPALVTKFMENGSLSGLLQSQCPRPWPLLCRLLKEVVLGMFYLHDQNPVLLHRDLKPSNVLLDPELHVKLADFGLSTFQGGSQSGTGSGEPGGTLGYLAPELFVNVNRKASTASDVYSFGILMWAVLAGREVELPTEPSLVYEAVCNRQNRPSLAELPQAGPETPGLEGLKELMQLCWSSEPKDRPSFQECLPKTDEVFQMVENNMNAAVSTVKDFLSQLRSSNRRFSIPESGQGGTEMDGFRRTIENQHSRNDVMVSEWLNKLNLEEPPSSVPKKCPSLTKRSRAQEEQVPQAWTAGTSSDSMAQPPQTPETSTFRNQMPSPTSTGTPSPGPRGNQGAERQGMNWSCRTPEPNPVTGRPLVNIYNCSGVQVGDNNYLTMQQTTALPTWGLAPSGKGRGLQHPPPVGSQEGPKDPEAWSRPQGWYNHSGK

Row | SMILES | pIC50 [2] | pIC50 [3] | pIC50 [4] | IC50 [5] [µM] | pIC50 [6] | logP [8] | pIC50 [1] | pEC50 (Toxoplasma gondii) | CC50 at 96 h [7] [µM] | Ratio IC50 [9] | Ratio IC50 [10] | Ratio IC50 [11] | Ratio IC50 [12] | Ratio IC50 [13]
1 | CCOc1ccc2c(-c3nc4ccc(N5CCN(C)CC5)nn4c3-c3ccncc3)cccc2c1 | < 5.00 | 5.77 | < 5.00 | > 10 | < 5.00 | 5 | 6.04 | 5.77 | 7.6 |  |  |  |  | 
2 | COc1cccc(-c2nc3ccc(N4CCN(C)CC4)nn3c2-c2ccncc2)c1 | < 5.00 | ≤ 5.00 | 6.40 | 8.8 | < 5.00 |  | 8.05 | 7.30 | 38 |  |  |  |  | 
3 | COc1ccc2c(-c3nc4ccc(N5CCN(C)CC5)nn4c3-c3ccncc3)cccc2c1 | < 5.00 | 5.92 | < 5.00 | > 10 | < 5.00 |  | 6.30 | 5.66 | 20.9 |  |  |  |  | 
4 | CCc1nc(N)nc(N)c1-c1ccc(Cl)cc1 [PYRIMETHAMINE] |  |  |  |  |  |  |  | 6.47 | > 50 |  |  |  |  | 
5 | CN1CCN(c2ccc3nc(-c4cccc5c4OCO5)c(-c4ccncc4)n3n2)CC1 | < 5.00 | 5.60 | 6.43 | 5.4 | < 5.00 |  | 7.85 | 7.00 | 42.5 | > 380 | > 380 | > 380 | 25 | > 100
6 | CN1CCN(c2ccc3nc(-c4ccc(-c5ccccc5)s4)c(-c4ccncc4)n3n2)CC1 | < 5.00 | < 5.00 | < 5.00 | > 10 | < 5.00 | 5 | 5.45 | 5.51 | 6.8 |  |  |  |  | 
7 | CN1CCN(c2ccc3nc(-c4ccc5ncsc5c4)c(-c4ccncc4)n3n2)CC1 | < 5.00 | < 5.00 | 6.02 | > 10 | < 5.00 |  | 6.40 | 5.78 | 17.5 |  |  |  |  | 
8 | c1cc2c(c(-c3nc4cccnn4c3-c3ccncc3)c1)OCO2 | < 5.00 | 5.26 | 5.62 | 3.5 | < 5.00 | 5 | 6.66 | 5.89 | 8.2 |  |  |  |  | 
9 | CN1CCN(c2ccc3nc(-c4cccc5c4OCO5)c(-c4ccncc4)n3c2)CC1 | < 5.00 | < 5.00 | < 5.00 | > 10 | < 5.00 |  | 6.07 | < 5.30 | > 50 |  |  |  |  | 
10 | CN1CCN(c2ccc3nc(-c4ccc5c(c4)OCO5)c(-c4ccncc4)n3n2)CC1 | < 5.00 | 5.12 | 6.82 | > 10 | < 5.00 |  | 6.82 | 6.20 | 17.5 |  |  |  |  | 
11 | CN1CCN(c2ccc3nc(-c4cccc5c4OCO5)c(-c4ccccc4)n3n2)CC1 | < 5.00 | < 5.00 | ≤ 5.00 | 2.2 | < 5.00 |  | 5.27 | 5.72 | 21.9 |  |  |  |  | 
12 | CC1CN(c2ccc3nc(-c4cccc5c4OCO5)c(-c4ccncc4)n3n2)CC(C)N1C (configuration not stated) |  |  |  |  |  |  | 6.20 | 6.20 | > 50 |  |  |  |  | 
13 | CN1CCN(c2ccc3nc(-c4cccc(-c5cccs5)c4)c(-c4ccncc4)n3n2)CC1 | < 5.00 | 6.57 | 5.51 | 10 | < 5.00 | 5 | 6.43 | 5.85 | 6.7 |  |  |  |  | 
14 | CN1CCN(c2ccc3nc(-c4ccc(-c5ccccc5)cc4)c(-c4ccncc4)n3n2)CC1 | < 5.00 | < 5.00 | < 5.00 | > 10 | < 5.00 |  | 5.46 | < 5.30 | 13.7 |  |  |  |  | 
15 | CN1CCN(c2ccc3nc(-c4cccc5c4OCCO5)c(-c4ccncc4)n3n2)CC1 | < 5.00 | < 5.00 | 5.70 | > 10 | < 5.00 |  | 5.91 | 6.03 | > 50 |  |  |  |  | 

Second part, led by results:

Row | pIC50 [2] | pIC50 [3] | pIC50 [4] | IC50 [5] [µM] | pIC50 [6] | logP [8] | SMILES | pIC50 [1] | pEC50 (Toxoplasma gondii) | CC50 at 96 h [7] [µM] | Ratio IC50 [9] | Ratio IC50 [10] | Ratio IC50 [11] | Ratio IC50 [12] | Ratio IC50 [13]
16 | < 5.00 | 6.35 | < 5.00 | > 10 | < 5.00 |  | CN1CCN(c2ccc3nc(-c4cccc(-c5ccccc5)c4)c(-c4ccncc4)n3n2)CC1 | 6.36 | 6.00 | 10.9 |  |  |  |  | 
17 | < 5.00 | 6.06 | 6.29 | > 10 | < 5.00 |  | CN1CCN(c2ccc3nc(-c4cccc5ccccc45)c(-c4ccncc4)n3n2)CC1 | 8.10 | 7.15 | 21.3 | > 1000 | > 1000 | > 1000 | 25 | > 100
18 | < 5.00 | 6.52 | ≤ 5.00 | 7.6 | < 5.00 | 5 | CN1CCN(c2ccc3nc(-c4cccc(-c5ccsc5)c4)c(-c4ccncc4)n3n2)CC1 | 6.30 | 6.21 | 6.3 |  |  |  |  | 
19 | < 5.00 | < 5.00 | < 5.00 | > 10 | < 5.00 |  | CN1CCN(c2ccc3nc(-c4ccc(C(=O)N5CCOCC5)cc4)c(-c4ccncc4)n3n2)CC1 | < 5.30 | < 5.30 | 14.1 |  |  |  |  | 
20 | < 5.00 | < 5.00 | < 5.00 | > 10 | 5.41 | < 3 | CN1CCN(c2ccc3nc(-c4cccc(C(=O)N5CCOCC5)c4)c(-c4ccncc4)n3n2)CC1 | 5.52 | < 5.30 | 6.4 |  |  |  |  | 
21 | < 5.00 | < 5.00 | < 5.00 | > 10 | < 5.00 |  | CN1CCN(c2ccc3nc(-c4cccc5c4OCO5)c(-c4cccnc4)n3n2)CC1 | 5.19 | < 5.30 | 35.9 |  |  |  |  | 
22 | < 5.00 | < 5.00 | ≤ 5.00 | > 10 | < 5.00 | < 3 | CN1CCN(c2ccc3nc(-c4ccc5c(c4)OCCO5)c(-c4ccncc4)n3n2)CC1 | 6.96 | 6.31 | 7.6 |  |  |  |  | 

From ChEMBL document CHEMBL3734718, “Development of new highly potent imidazo[1,2-b]pyridazines targeting Toxoplasma gondii calcium-dependent protein kinase 1” (Eur J Med Chem, 2015)
